Experimental data of several laboratories.
Protocols differ between the studies behind these lines.

SMILES | target or system | test | system | setting | measurement | result
NS(=O)(=O)c1nnc(NC(=O)CCC2CC3CCC2C3)s1 (stereo not shown) | – | metabolic stability | mouse, liver microsomes | 1 h | compound remaining | 41%
COc1cc(-c2cc(C(C)=O)n3ccccc23)c(OC)cc1Cn1ccnc1 | – | metabolic stability | rat, liver microsomes | 1 µM, 1 h, pH 7.4 | compound remaining | 62%
N#Cc1ccc(C[C@H](NC(=O)c2cc3ccc(F)cc3[nH]2)C(=O)N2CCc3ccccc32)cc1 | – | metabolic stability | rat, liver microsomes | 10 µM, 30 min, pH 7.4 | compound remaining | 90%
NS(=O)(=O)c1nnc(NC(=O)C2CCCC3(CCCCC3)C2)s1 (stereo not shown) | – | metabolic stability | mouse, liver microsomes | 1 h | compound remaining | 47.7%
Cc1cc(C#N)cc(C)c1Oc1nc(Nc2ccc(C#N)cc2)nc(N)c1Br | MT4 | cell growth or viability, MTT | – | 5 days | CC50 | > 4.59 µM
N#C[C@@]1(c2ccc3c(N)ncnn23)O[C@H](CO)[C@@H](O)[C@H]1O | – | – | dog, plasma | 1 µM | fraction unbound | 0.881
Cc1cn([C@H]2C[C@H](N=[N+]=[N-])[C@@H](CO)O2)c(=O)[nH]c1=O | MT4 | cell growth or viability, MTT | – | 5 days | CC50 | > 7.48 µM
N#Cc1ccc(C[C@H](Nc2ncc(-c3ccc(F)cc3)o2)C(=O)N2CCc3ccccc32)cc1 | – | metabolic stability | rat, liver microsomes | 10 µM, 30 min, pH 7.4 | compound remaining | 40%
Cc1cc(/C=C/C#N)cc(C)c1Nc1ccnc(Nc2ccc(C#N)cc2)n1 | MT4 | cell growth or viability, MTT | – | 5 days | CC50 | > 5.46 µM
N#Cc1ccc(C[C@H](Nc2c(Nc3ccc(F)cc3)c(=O)c2=O)C(=O)N2CCc3ccccc32)cc1 | – | metabolic stability | rat, liver microsomes | 10 µM, 30 min, pH 7.4 | compound remaining | 35%
